According to ChEMBL document CHEMBL5712901, “DOT1L inhibition blocks multiple myeloma cell proliferation by suppressing IRF4-MYC signaling” (2019):
Calls of active or inactive are those of the source. The rule behind the calls is not given here.

Experiments:
MM1.S [1] = test: Downregulation of H3K79me2 level in human MM1.S cells at 1 uM for 3 days by ChIP-qPCR analysis; assay type: functional, cell-based; conditions: time 3.0 day
How it was run: (§1)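 ChIP-qPCR for H3K79me2 at IRF4-MYC signaling genes after 1 μM inhibitor or DMSO for 3 days. Signal normalized to input DNA. An intergenic region 28 kb upstream of KLF2 served as negative control. Mean of 3 replications ± SEM.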

MM1.S [2] = test: Induction of cell cycle arrest in human MM1.S cells assessed as increase in accumulation of cells at G1 phase at 1 uM for 6 days; assay type: functional, cell-based; conditions: time 6.0 day
How it was run: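 Flow cytometric cell cycle analysis of RPMI-8226 and MM.1S cells treated with 1 μM DOT1L inhibitor or DMSO for 6 days. Sub-G1, G0-G1 and S phase populations scored. Summary is from 3 replications, mean ± SEM.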

MM1.S [3] = test: Upregulation of IFN in human MM1.S cells assessed as increase in IFITM1 gene at 1 uM for 6 days by qRT-PCR analysis; assay type: functional, cell-based; conditions: time 6.0 day
KMS-12-BM [4] = test: Antiproliferative activity against human KMS-12-BM cells treated 3 days at 1 uM; assay type: functional, cell-based; conditions: time 3.0 day
How it was run: (§2)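 Cell lines in 6-well plates, 2 × 10^4 to 8 × 10^5 cells/well, exposed to DOT1L inhibitor at 0.25-1 μM or DMSO, with medium and drug refreshed every 3 days. Viability read with Cell Counting Kit-8 on a microplate reader. Values normalized to untreated cells; mean of 3 replications ± SEM.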

RPMI-8226 [5] = test: Upregulation of RGS1 gene in human RPMI-8226 cells at 1 uM for 6 days by; assay type: functional, cell-based; conditions: time 6.0 day
MM1.S [6] = test: Upregulation of ZSCAN31 gene in human MM1.S cells at 1 uM for 6 days by; assay type: functional, cell-based; conditions: time 6.0 day
MM1.S [7] = test: Upregulation of GTF2IRD2 gene in human MM1.S cells at 1 uM for 6 days by; assay type: functional, cell-based; conditions: time 6.0 day
How it was run: (§3)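 Human myeloma lines RPMI-8226 and MM.1S exposed to 1 μM DOT1L inhibitor, or DMSO, for 6 days. Whole-genome expression profiled on gene expression microarray.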

RPMI-8226 [8] = test: Upregulation of IFN in human RPMI-8226 cells assessed as increase in IFIT1 gene at 1 uM for 6 days by qRT-PCR analysis; conditions: time 6.0 day
RPMI-8226 [9] = test: Upregulation of NREP gene in human RPMI-8226 cells at 1 uM for 6 days by; assay type: functional, cell-based; conditions: time 6.0 day
MM1.S [10] = test: Upregulation of NREP gene in human MM1.S cells at 1 uM for 6 days by; assay type: functional, cell-based; conditions: time 6.0 day
MM1.S [11] = test: Upregulation of DDIT4L gene in human MM1.S cells at 1 uM for 6 days by; assay type: functional, cell-based; conditions: time 6.0 day; how it was run: as §3
MM1.S [12] = test: Induction of apoptosis in human MM1.S cells assessed as viable cells at 1 uM for 6 days by annexin-V based propidium iodide staining based flow cytometric analysis (reference value: 80.4%); assay type: functional; conditions: 144 h, time 6 day, read-out: Activity
MM1.S [13] = test: Induction of apoptosis in human MM1.S cells assessed as necrotic cells at 1 uM for 6 days by annexin-V based propidium iodide staining based flow cytometric analysis (reference value: 0.16%); assay type: functional; conditions: time 6 day
RPMI-8226 [14] = test: Upregulation of HOXB6 gene in human RPMI-8226 cells at 1 uM for 6 days by; assay type: functional, cell-based; conditions: time 6.0 day
MM1.S [15] = test: Effect on human MM1.S cells assessed as change in Myc mRNA level at 1 uM for 3 days by ChIP-qPCR analysis; assay type: functional, cell-based; conditions: time 3.0 day; how it was run: as §1
MM1.S [16] = test: Induction of apoptosis in human MM1.S cells assessed as viable cells at 1 uM for 3 days by annexin-V based propidium iodide staining based flow cytometric analysis (reference value: 94.3%); assay type: functional; conditions: 72 h, time 3 day, read-out: Activity
RPMI-8226 [17] = test: Induction of growth suppression in human RPMI-8226 cells assessed as reduction H3K79me3 at 1 uM for 3 days Western blot analysis; assay type: functional, cell-based; conditions: time 3.0 day
How it was run: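 RPMI-8226 cells treated with 1 μM DOT1L inhibitor or DMSO for 3 days. H3K79 methylation probed by Western blot with […].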

MM1.S [18] = test: Upregulation of GPD2 gene in human MM1.S cells at 1 uM for 6 days by; assay type: functional, cell-based; conditions: time 6.0 day; how it was run: as §3
RPMI-8226 [19] = test: Upregulation of ANTXR2 gene in human RPMI-8226 cells at 1 uM for 6 days by; assay type: functional, cell-based; conditions: time 6.0 day
MM1.S [20] = test: Upregulation of XKR3 gene in human MM1.S cells at 1 uM for 6 days by; assay type: functional, cell-based; conditions: time 6.0 day
KMS-12-PE = test: Effect on human KMS-12-PE cells assessed as change in IRF4 mRNA level by qRT-PCR analysis; assay type: functional, cell-based
How it was run: (§4)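 Basal MYC and IRF4 mRNA in untreated cells measured by qRT-PCR. Normalized to ACTB; mean of 3 replications ± SEM.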

MM1.S [21] = test: Induction of apoptosis in human MM1.S cells assessed as viable cells at 1 uM for 6 days by annexin-V based propidium iodide staining based flow cytometric analysis (reference value: 77.4%); assay type: functional; conditions: 144 h, time 6 day, read-out: Activity
RPMI-8226 [22] = test: Upregulation of CAPN2 gene in human RPMI-8226 cells at 1 uM for 6 days by; assay type: functional, cell-based; conditions: time 6.0 day
MM1.S [23] = test: Upregulation of NOG gene in human MM1.S cells at 1 uM for 6 days by; assay type: functional, cell-based; conditions: time 6.0 day
MM1.S [24] = test: Upregulation of CARD6 gene in human MM1.S cells at 1 uM for 6 days by; assay type: functional, cell-based; conditions: time 6.0 day
RPMI-8226 [25] = test: Induction of apoptosis in human RPMI-8226 cells assessed as viable cells at 1 uM for 6 days by annexin-V based propidium iodide staining based flow cytometric analysis (reference value: 79.0%); assay type: functional; conditions: RPMI-8226, 144 h, time 6 day, read-out: Activity
RPMI-8226 [26] = test: Induction of apoptosis in human RPMI-8226 cells assessed as late apoptotic cells at 1 uM for 6 days by annexin-V based propidium iodide staining based flow cytometric analysis (reference value: 8.89%); assay type: functional; conditions: time 6 day
KMS-12-BM [27] = test: Effect on human KMS-12-BM cells assessed as change in MYC mRNA level by qRT-PCR analysis; assay type: functional, cell-based; how it was run: as §4
MM1.S [28] = test: Upregulation of IFN in human MM1.S cells assessed as increase in IFI44 gene at 1 uM for 6 days by qRT-PCR analysis; assay type: functional, cell-based; conditions: time 6.0 day
U-266 = test: Antiproliferative activity against human U-266 cells treated 3 days at 1 uM; assay type: functional, cell-based; conditions: time 3.0 day; how it was run: as §2
MM1.S [29] = test: Upregulation of BCL6 gene in human MM1.S cells at 1 uM for 6 days by; assay type: functional, cell-based; conditions: time 6.0 day
RPMI-8226 [30] = test: Upregulation of PRRT2 gene in human RPMI-8226 cells at 1 uM for 6 days by; assay type: functional, cell-based; conditions: time 6.0 day
RPMI-8226 [31] = test: Upregulation of RIMBP3 gene in human RPMI-8226 cells at 1 uM for 6 days by; assay type: functional, cell-based; conditions: time 6.0 day
MM1.S [32] = test: Upregulation of IFN in human MM1.S cells assessed as increase in IFI44 gene at 1 uM for 6 days by qRT-PCR analysis; conditions: time 6.0 day
MM1.S [33] = test: Induction of apoptosis in human MM1.S cells assessed as late apoptotic cells at 1 uM for 6 days by annexin-V based propidium iodide staining based flow cytometric analysis (reference value: 13.4%); assay type: functional; conditions: time 6 day
RPMI-8226 [34] = test: Upregulation of IFN in human RPMI-8226 cells assessed as increase in IFIT1 gene at 1 uM for 6 days by qRT-PCR analysis; assay type: functional, cell-based; conditions: time 6.0 day

CC(C)N(CCCNC(=O)Nc1ccc(C(C)(C)C)cc1)C[C@H]1O[C@@H](n2cc(Br)c3c(N)ncnc32)[C@H](O)[C@@H]1O
Activity (MM1.S [1]): Active | Activity (MM1.S [2]): Active | Activity (MM1.S [3]): Active | Activity (KMS-12-BM [4]): Active | Activity (RPMI-8226 [5]): Active | Activity (MM1.S [6]): Active | Activity (MM1.S [7]): Active | Activity (RPMI-8226 [8]): Active | Activity (RPMI-8226 [9]): Active | Activity (MM1.S [10]): Active | Activity (MM1.S [11]): Active | viability at 1 µM (MM1.S [12]): 67.9% | Activity (MM1.S [13]): 0.21% | Activity (RPMI-8226 [14]): Active | Activity (MM1.S [15]): Active | viability at 1 µM (MM1.S [16]): 92.3% | Activity (RPMI-8226 [17]): Active | Activity (MM1.S [18]): Active | Activity (RPMI-8226 [19]): Active | Activity (MM1.S [20]): Active | Activity (KMS-12-PE): Active | viability at 1 µM (MM1.S [21]): 42.4% | Activity (RPMI-8226 [22]): Active | Activity (MM1.S [23]): Active | Activity (MM1.S [24]): Active | viability at 1 µM (RPMI-8226 [25]): 60.9% | Activity (RPMI-8226 [26]): 20.2% | Activity (KMS-12-BM [27]): Active | Activity (MM1.S [28]): Active | Activity (U-266): inactive | Activity (MM1.S [29]): Active | Activity (RPMI-8226 [30]): Active | Activity (RPMI-8226 [31]): Active

CC(C)N(C[C@H]1O[C@@H](n2cnc3c(N)ncnc32)[C@H](O)[C@@H]1O)[C@H]1C[C@@H](CCc2nc3cc(C(C)(C)C)ccc3[nH]2)C1 [PINOMETOSTAT]
Activity (MM1.S [2]): Active | Activity (MM1.S [3]): Active | Activity (KMS-12-BM [4]): Active | Activity (MM1.S [32]): Active | Activity (RPMI-8226 [8]): Active | viability at 1 µM (MM1.S [12]): 67.5% | Activity (MM1.S [13]): 0.05% | Activity (MM1.S [33]): 27.8% | Activity (RPMI-8226 [34]): Active | Activity (MM1.S [15]): Active | viability at 1 µM (MM1.S [16]): 96.7% | Activity (RPMI-8226 [17]): Active | Activity (KMS-12-PE): Active | viability at 1 µM (MM1.S [21]): 52.8% | viability at 1 µM (RPMI-8226 [25]): 63.5% | Activity (RPMI-8226 [26]): 17.5% | Activity (KMS-12-BM [27]): Active | Activity (U-266): inactive
